Measurements: the M2OR odorant receptor database

What follows are compounds tested on T1, OR3A3 T48I L132F. Details: stereoisomer not certain.
T1 sequence (whole entry): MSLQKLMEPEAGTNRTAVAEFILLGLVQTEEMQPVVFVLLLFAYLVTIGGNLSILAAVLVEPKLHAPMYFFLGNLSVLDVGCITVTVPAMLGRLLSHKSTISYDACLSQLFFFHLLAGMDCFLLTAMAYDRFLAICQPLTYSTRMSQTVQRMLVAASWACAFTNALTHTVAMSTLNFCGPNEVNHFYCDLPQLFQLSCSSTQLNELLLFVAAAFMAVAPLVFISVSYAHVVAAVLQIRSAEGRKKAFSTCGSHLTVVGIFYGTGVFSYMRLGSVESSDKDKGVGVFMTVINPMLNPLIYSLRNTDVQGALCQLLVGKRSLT
Method in brief: (§1)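 Each receptor–molecule pair is labelled responsive or non-responsive (inactive) according to whether the original authors judged the measured signal statistically different from baseline. The data were taken from the main text and supplementary material of published papers and checked for typos and inconsistencies. Assay methods differed by source, with transient luciferase assays in mammalian cell lines being common.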
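Also: active if original authors judged signal statistically different from baseline.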

Odorant receptor agonist call, inactive:
CC1=NC(C)C(C)S1 (stereo not drawn)
CCCC(S)CCOC(C)=O (stereo not drawn)
CC1=C(O)C(=O)C(C)O1 (stereo not drawn)
Cc1cnc(C)c(C)n1
CCCCCCC=CCCC=O
CCC1OC(C)=C(O)C1=O (stereo not drawn)
CCC1OC(=O)C(O)=C1C (stereo not drawn)
CC1=C(O)C(=O)OC1C (stereo not drawn)

What follows are compounds tested against T2, OR3A4P (Homo sapiens) (UniProt P47883). Details: stereoisomer not certain.
T2 sequence (whole entry): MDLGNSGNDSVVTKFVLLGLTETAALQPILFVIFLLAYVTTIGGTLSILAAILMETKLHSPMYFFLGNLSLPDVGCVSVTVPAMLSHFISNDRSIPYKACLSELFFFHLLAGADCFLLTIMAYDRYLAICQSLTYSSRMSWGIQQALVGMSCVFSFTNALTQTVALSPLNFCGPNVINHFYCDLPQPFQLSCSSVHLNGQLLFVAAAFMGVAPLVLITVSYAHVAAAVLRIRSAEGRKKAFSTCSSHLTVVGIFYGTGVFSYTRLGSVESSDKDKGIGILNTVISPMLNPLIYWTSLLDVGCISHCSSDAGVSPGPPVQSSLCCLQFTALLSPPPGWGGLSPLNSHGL
Method in brief: as §1

Odorant receptor agonist call, inactive:
CC(CO)CS (stereo not drawn)
CCCCC(S)C(C)CO (stereo not drawn)
CCCCCC(=O)C(C)C(C)=O (stereo not drawn)
CCC(S)C(C)CO (stereo not drawn)
CCCCCC(S)C(C)CO (stereo not drawn)

These compounds were tested against OR4A15 (Homo sapiens) (UniProt Q8NGL6). Details: stereoisomer not certain.
Chain of OR4A15 (Homo sapiens) (Q8NGL6 whole entry): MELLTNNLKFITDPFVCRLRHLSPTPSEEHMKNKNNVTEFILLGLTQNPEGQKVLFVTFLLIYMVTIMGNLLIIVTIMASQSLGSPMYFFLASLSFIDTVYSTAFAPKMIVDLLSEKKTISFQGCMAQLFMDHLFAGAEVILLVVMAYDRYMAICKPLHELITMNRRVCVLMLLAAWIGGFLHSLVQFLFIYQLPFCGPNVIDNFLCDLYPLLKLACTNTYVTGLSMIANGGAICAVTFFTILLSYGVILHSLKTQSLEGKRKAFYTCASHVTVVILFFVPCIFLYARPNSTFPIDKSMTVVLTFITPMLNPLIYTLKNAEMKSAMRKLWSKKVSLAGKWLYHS
Method in brief: as §1

Odorant receptor agonist call, inactive:
CC1=NC(C)C(C)S1 (stereo not drawn)
CCCC(S)CCOC(C)=O (stereo not drawn)
CC1CCCCCCCCCCCCC(=O)C1 (stereo not drawn)
CC1=C(O)C(=O)C(C)O1 (stereo not drawn)
Cc1cnc(C)c(C)n1
CC(CO)CS (stereo not drawn)
CCCCC(S)C(C)CO (stereo not drawn)
CCCCCC(=O)C(C)C(C)=O (stereo not drawn)
CCCCCCC=CCCC=O
CCC1OC(C)=C(O)C1=O (stereo not drawn)
CCC(S)C(C)CO (stereo not drawn)
CCCCCC(S)C(C)CO (stereo not drawn)
CCC1OC(=O)C(O)=C1C (stereo not drawn)
CC(=O)c1c(C)c([N+](=O)[O-])c(C(C)(C)C)c([N+](=O)[O-])c1C
CC1=C(O)C(=O)OC1C (stereo not drawn)
